Assay outcomes as filed in PubChem.
SR-BI uptake up: activators of SR-BI mediated DiI-HDL uptake, primary screen, ldlA[mSR-BI] CHO cells, DiI fluorescence; 3 h; 100 = double the neutral-control signal; activation, % at 12.5 µM; actives 0.096% (n = 320,000); AID 504775, 2011;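 active = mean replicate activation of at least 60% and every replicate at or above 60%; inconclusive = mean or all-replicate condition met, but not both; inactive = mean below 60% and not all replicates reaching 60%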;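 note: 0% = median plate neutral-control signal and 100% = twice that signal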
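material = CHO ldlA[mSR-BI] cells | medium = Ham's F12 with 0.5% BSA, HEPES 25 mM, pH 7.4 | reagent = fluorescent DiI-HDL, 10 µg/mL final | compound dosing = single-point compound dose | incubation = 3 h, 37 °C | measured by = bottom-read fluorescence, 550/595 nm | measure = HDL uptake via cellular fluorescence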
SR-BI HDL uptake: inhibitors of SR-BI mediated HDL lipid uptake, primary screen, ldlA[mSR-BI] cells, fluorescence, single point; actives 0.96% (n = 320,000); ldlA[mSR-BI] CHO cells, DiI-HDL uptake fluorescence, 3 h; Scavenger receptor class B member 1 (Mus musculus), Q61009; inhibition, % at 12.5 µM;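 active = mean replicate inhibition of at least 70% and a set share of replicates each scoring 70 or more; inconclusive = meets just one of the two criteria; inactive = fails both criteria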;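 note: 0% = median of neutral control wells and 100% = median of positive control wells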
Target sequence (Q61009 whole entry, looked up): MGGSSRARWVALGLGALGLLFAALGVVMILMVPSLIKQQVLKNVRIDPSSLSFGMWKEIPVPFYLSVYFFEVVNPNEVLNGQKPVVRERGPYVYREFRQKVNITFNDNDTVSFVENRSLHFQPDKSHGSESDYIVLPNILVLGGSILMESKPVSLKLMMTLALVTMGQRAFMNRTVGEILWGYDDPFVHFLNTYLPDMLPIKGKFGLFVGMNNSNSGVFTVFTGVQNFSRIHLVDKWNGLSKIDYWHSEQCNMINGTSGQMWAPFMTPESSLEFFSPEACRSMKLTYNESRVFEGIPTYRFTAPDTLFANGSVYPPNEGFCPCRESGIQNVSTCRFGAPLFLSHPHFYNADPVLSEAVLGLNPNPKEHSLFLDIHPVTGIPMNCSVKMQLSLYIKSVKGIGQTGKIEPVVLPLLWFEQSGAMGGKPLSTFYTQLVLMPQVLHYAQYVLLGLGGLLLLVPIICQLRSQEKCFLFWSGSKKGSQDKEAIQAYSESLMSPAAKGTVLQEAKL
CDK5 inh: inhibitors of human CDK5/p35 kinase, primary screen, biochemical, single concentration; Cyclin-dependent kinase 5 (Homo sapiens) + Cyclin-dependent kinase 5 activator 1 (Homo …; Recombinant CDK5/p35, ADP-Glo luminescence, 60 min; inhibition, % at 10 µM; actives 0.01% (n = 330,000); AID 488839, 2010;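 active = highest replicate inhibition of at least 50% and at least 75% of replicates reaching 50%; inconclusive = only one of the two criteria met; inactive = both criteria failed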;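 note: plate controls were DMSO neutral control for no effect and GW8510 at 10 µM for full effect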
GSK3B inh: human GSK3beta kinase inhibitors, primary screen, biochemical, cell-free homogeneous, HTS; actives 0.038% (n = 300,000); Glycogen synthase kinase-3 beta (Homo sapiens), P49841; GST-GSK3beta kinase, ADP-Glo luminescence, 60 min; hits give low values; activity score (negative = inhibition), % at 10 µM;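 active = more than half of replicate wells score below -50%, meaning over 50% inhibition versus plate controls; inconclusive = some replicates but at most half score below -50%; inactive = no replicate scores below -50%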;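 note: 0% = median DMSO wells and -100% = median GW8510 positive control wells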
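Assay system: GST-fused GSK3beta enzyme, cell-free / Medium: Tris pH 7.5 buffer with MgCl2, DTT, BSA, heparin / Also added: peptide substrate plus 25 µM ATP (final) / Compound: 10 µM single point / Timing: kinase reaction with compound 60 min at room temperature / Detection: ADP-Glo luminescence / Benchmarks: DMSO neutral wells and GW8510 at 20 µM as positive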
GSK3A inh: blockers of GSK3A enzyme activity – biochemical, luminescence, cell-free homogeneous, HTS, primary screen; Glycogen synthase kinase-3 alpha (Homo sapiens), P49840; AID 2650, 2010; GSK-3 alpha kinase, ADP-Glo luminescence, 60 min; inhibition, % at 10 µM; actives 0.1% (n = 320,000);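 active = more than half of replicates show inhibition above 20%; inconclusive = some but at most half of replicates above 20% inhibition; inactive = no replicate shows inhibition above 20%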;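 note: GST-tagged GSK-3 alpha with peptide substrate and 25 µM ATP; 0% = DMSO neutral wells and 100% = GW8510 positive control wells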
DiI quencher: DiI fluorescence quenching in cell-free counter-screen; shares compounds with SR-BI HDL uptake; cell-free DiI-HDL fluorescence quenching, 30 min; AC50, µM (titrated, usually from 35 µM), inactives show top-dose activity change, negative = quenching; actives 20% (n = 470); AID 540326;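 active = quenching, a falling signal, with AC50 below a set limit tied to the top valid dose, actives reach about 32 µM in these data; inconclusive = no clear call, values can overlap the other calls; inactive = rising signal, and the rest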
* = called active by the depositor; ? = inconclusive; · = no result given. Compounds with a hit are over-represented: about 1.1% of the library has one in this group of screens.

SMILES	SR-BI uptake up	SR-BI HDL uptake	CDK5 inh	GSK3B inh	GSK3A inh	DiI quencher
Cc1cc(NC(=O)c2sc(Nc3ccc(F)c(Cl)c3)nc2N)no1	-87	87*	-1	1	-2	·
O=C(NNC(=O)c1ccccc1O)c1ccc(S(=O)(=O)Nc2ccccc2F)cc1	-59	59	2	0	-3	·
CCCCC(c1nnnn1CC1CCCO1)N1CCN(c2cc(Cl)ccc2C)CC1 (configuration not stated)	-82	82*	0	2	·	5%
Cc1ccc(C)c(S(=O)(=O)N2CCN(C(=O)Cn3cnc4c3c(=O)n(C)c(=O)n4C)CC2)c1	-10	10	0	-2	-2	·
CC1CCc2c(sc(Nc3nc4c(F)cccc4s3)c2C(N)=O)C1 (configuration not stated)	-80	80*	4	-26	1	3.3µM*
O=C(Cn1cnc2ccccc21)Nc1ccc2c(c1)OCCCO2	14	-14	0	·	-3	·
CSc1ccccc1OCc1cc(C(=O)N(C)Cc2c(C)n[nH]c2C)no1	-78	78*	-1	5	0	-4%
O=C(c1ccc(S(=O)(=O)NCc2ccco2)cc1)N1CCN(Cc2ccccc2F)CC1	-68	68	-1	·	·	-5%
Cc1cc(C)n(-c2ccc(C(=O)OCC(=O)Nc3cc(S(C)(=O)=O)ccc3Cl)cc2)n1	-3	3	1	·	0	·
COCCOC(=O)c1[nH]c2c(c1C)C(=O)CC(c1ccco1)C2 (configuration not stated)	-72	?	1	-3	1	-2%
CC(NC(=O)c1ccccc1F)c1nnc(SCC(=O)NC2CCCC2)n1C (configuration not stated)	3	-3	0	1	-1	·
CCC(=O)Nc1ccccc1-c1nnn(CC(=O)N2c3ccccc3CC2C)n1 (configuration not stated)	-65	65	3	1	0	6%
CCC(=O)Nc1ccc(Cl)c(NC(=O)c2cccc(OC)c2)c1	-80	80*	1	-6	0	2%
CC1CCCCC1NC(=O)c1nn(C)c2c1CS(=O)(=O)c1ccccc1-2 (configuration not stated)	-78	78*	0	-1	-1	1%
Cc1ccc(C(CC(=O)O)NC(=O)CN2C(=O)c3ccccc3C2=O)cc1 (configuration not stated)	14	-14	0	5	-4	·
COC(=O)c1[nH]c2c(c1C)C(=O)CC(c1cccs1)C2 (configuration not stated)	-82	82*	1	4	0	-6%
CCC(C)c1ccccc1N1CC(C(=O)N2CCN(S(=O)(=O)c3cccc([N+](=O)[O-])c3)CC2)CC1=O (configuration not stated)	-10	10	0	·	·	-14%
COc1ccc(OC)c(COC(=O)c2cc([N+](=O)[O-])ccc2N2CCOCC2)c1	-59	59	-6	·	0	·
Cc1ccc2nc3c(c(C(=O)OCC(=O)N(C)C4CCS(=O)(=O)C4)c2c1)CCCC3 (configuration not stated)	-74	74*	0	-5	1	-1%
Cc1cc(C(=O)C(C)OC(=O)C2=NNC(=O)CC2)c(C)n1-c1ccc(OC(F)F)cc1 (configuration not stated)	-82	82*	0	-1	0	-2%
CCCCNC(=O)C1Cc2cc(S(=O)(=O)N3CCCCC3)ccc2N1C(C)=O (configuration not stated)	·	18	1	3	-1	·
CC[C@H](C)[C@H](NC(=O)c1ccc(Cl)cc1)C(=O)OCC(=O)c1ccc2c(c1)NC(=O)CO2	-86	86*	2	-1	2	2%
COc1ccc(N(CC(=O)NC2CCCC2)C(=O)Cn2nnc(-c3ccc(C)cc3)n2)cc1	-8	8	0	-2	2	-3%
Cc1ccc(NS(=O)(=O)c2c(C(=O)N3CCCCCC3)c(C)n(C)c2C)c(Cl)c1	13	-13	1	5	-2	·
O=C(Nc1nc2ccccc2s1)c1ccc(F)cc1	-24	37	-2	0	-4	·
SMILES	SR-BI uptake up	SR-BI HDL uptake	CDK5 inh	GSK3B inh	GSK3A inh	DiI quencher
COCCNC(=O)c1ccc(CS(=O)(=O)c2cccc(C(F)(F)F)c2)o1	-75	75*	-1	0	0	9%
NC(=O)c1cc(-c2ccccc2)sc1NC(=O)CN1CCCCC1	-73	73*	-5	-1	-1	4%
COc1ccc(-c2cc(C(=O)Nc3ccccc3O)c3ccccc3n2)cc1OC	-30	30	1	0	-1	·
CC1(C)CC(=O)C2=C(C1)OC(N)=C(C#N)C2c1cccs1 (configuration not stated)	26	-26	1	-2	1	·
CCOC(=O)CC(=O)CSc1ccc2nnc(-c3ccccc3)n2n1	24	-24	2	-7	6	·
COc1ccc(N(CC(=O)NCCc2cccc(C)c2)S(=O)(=O)c2c(C)noc2C)cc1	1	-1	1	-3	0	·
COc1ccc(NC(=O)c2ccc3c(c2)CCN3S(=O)(=O)c2ccccc2)cc1	-81	81*	1	-4	-4	-3%
CC1CN(c2oc(COc3ccc(Cl)cc3Cl)nc2C#N)CC(C)O1 (configuration not stated)	-81	81*	2	0	19	1%
Cc1ccnc(NC(=O)c2cccc(OC(F)F)c2)n1	·	·	2	-3	0	·
Oc1ccc(/C=C/c2nc(-c3ccccc3O)n(-c3ccccc3)n2)cc1	-74	74*	-1	-1	0	20µM*
N#CCCN(C(=O)COC(=O)CCc1c[nH]c2ccccc12)c1ccccc1	-1	1	0	-4	-2	-9%
CC(=O)Nc1cccc(NC(=O)c2ccc3c(c2)CCN3S(=O)(=O)c2ccccc2)c1	-72	?	0	-3	-3	0%
O=C(C[C@H]1C/C=C\CCC(=O)OC[C@H]2CCCN2C1=O)NCCO	11	-11	0	·	0	2%
O=S(=O)(c1ccccc1)c1cnc(-c2ccccc2)nc1N1CCCCC1	-70	?	-1	-21	0	-1%
COc1cccc(-c2nnc(SC(C(=O)c3c[nH]c4ccccc34)c3ccccc3)n2C)c1 (configuration not stated)	-75	75*	1	0	1	1%
COc1ccc(OCC(O)Cn2c(Nc3cccc(C)c3)nc3c2c(=O)n(C)c(=O)n3C)cc1 (configuration not stated)	-77	77*	0	0	·	-10%
CCN(C(=O)COC(=O)c1c(C)c(-c2ccccc2)nc2ccccc12)C1CCS(=O)(=O)C1 (configuration not stated)	-75	75*	-1	-4	-3	-1%
O=C(Nc1nc(NC(=O)c2ccco2)n(-c2ccccc2)n1)c1ccccc1	-122	122*	1	2	-1	2µM*
O=C(N/N=C/c1cc(Br)c(O)c(Br)c1O)c1cccnc1	3	-3	0	6	1	·
